Test results as given in ChEMBL document CHEMBL4387704, “Design, synthesis and biological evaluation of novel isoindolinone derivatives as potent histone deacetylase inhibitors” (Eur J Med Chem, 2019).
Activity calls are given as the source filed them. The rule behind the calls is not given here.

How the values were obtained:
[1] = biological target: Polyamine deacetylase HDAC10 (Homo sapiens, UniProt Q969S8); assay: Inhibition of HDAC10 (unknown origin) using Fluor de Lys substrate by fluorescence assay relative to control
In short: (§1)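 Recombinant HDAC isoform assays run by a contract lab. Compounds in DMSO, 10-dose IC50 mode, 3-fold serial dilution from 50 μM. Duplicate runs; IC50 from curve fitting.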

[2] = biological target: Histone deacetylase 4 (Homo sapiens) (UniProt P56524); assay: Inhibition of HDAC4 (unknown origin) using Fluor de Lys substrate by fluorescence assay relative to control; in short: as §1
[3] = Clearance in Sprague-Dawley rat at 1 mg/kg, iv by LC-MS/MS analysis; format: ADME, organism-based; conditions: in vivo
In short: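 Male SD rats, 199-214 g, three per route. Single iv dose of 1 mg/kg or oral dose of 10 mg/kg. About 200 μL blood drawn from the jugular vein into heparinized tubes at set times, then spun to plasma. 30 μL plasma precipitated with CH3CN containing verapamil and glibenclamide as internal standards. Plasma drug level measured by LC-MS/MS.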

[4] = Metabolic stability in human liver microsomes assessed as internal clearance at 1 uM preincubated for 10 mins followed by NADPH addition measured upto 60 mins by LC-MS/MS analysis; format: ADME, Microsome; conditions: read-out: CLH
In short: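 Liver microsomes from male SD rat, dog or human at 0.5 mg/mL in 100 mM potassium phosphate pH 7.4 with 1 μM compound. Prewarmed 37 °C 10 min, started with 1 mM NADPH. Stopped at 0, 5, 10, 20, 40, 60 min with cold methanol containing glibenclamide internal standard; supernatant by LC–MS/MS; T1/2 and CLint derived.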

HOP-92 = assay: Growth inhibition of human HOP92 cells assessed as cell growth inhibition at 10 uM incubated for 48 hrs by sulforhodamine B assay; format: functional; conditions: HOP-92, 48 h, read-out: GI
786-0 = assay: Growth inhibition of human 786-0 cells assessed as cell growth inhibition at 10 uM incubated for 48 hrs by sulforhodamine B assay; format: functional; conditions: 786-0, 48 h, read-out: GI
SK-MEL-28 = assay: Growth inhibition of human SK-MEL-28 cells assessed as cell growth inhibition at 10 uM incubated for 48 hrs by sulforhodamine B assay; format: functional; conditions: SK-MEL-28, 48 h, read-out: GI
K562 = assay: Potency index, ratio of IC50 of chidamide to IC50 of test compound against human K562 cells; format: functional
NCI-H23 = assay: Growth inhibition of human NCI-H23 cells assessed as cell growth inhibition at 10 uM incubated for 48 hrs by sulforhodamine B assay; format: functional; conditions: NCI-H23, 48 h, read-out: GI
RXF 393 = assay: Growth inhibition of human RXF393 cells assessed as cell growth inhibition at 10 uM incubated for 48 hrs by sulforhodamine B assay; format: functional; conditions: RXF 393, 48 h, read-out: GI
[5] = Oral bioavailability in Sprague-Dawley rat at 10 mg/kg by LC-MS/MS analysis; format: ADME, organism-based; conditions: in vivo
In short: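 Male SD rats (199-214 g), three per route, single dose 1 mg/kg iv or 10 mg/kg po. Jugular blood (~200 μL) into heparinized tubes at set times; plasma by centrifugation, protein precipitation with acetonitrile containing verapamil and glibenclamide; drug measured by LC-MS/MS.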

HL-60(TB) = assay: Growth inhibition of human HL-60(TB) cells assessed as cell growth inhibition at 10 uM incubated for 48 hrs by sulforhodamine B assay; format: functional; conditions: HL-60, 48 h, read-out: GI
MDA-MB-435 = assay: Growth inhibition of human MDA-MB-435 cells assessed as cell growth inhibition at 10 uM incubated for 48 hrs by sulforhodamine B assay; format: functional; conditions: MDA-MB-435, 48 h, read-out: GI
MDA-MB-468 = assay: Growth inhibition of human MDA-MB-468 cells assessed as cell growth inhibition at 10 uM incubated for 48 hrs by sulforhodamine B assay; format: functional; conditions: MDA-MB-468, 48 h, read-out: GI
UO-31 = assay: Growth inhibition of human UO31 cells assessed as cell growth inhibition at 10 uM incubated for 48 hrs by sulforhodamine B assay; format: functional; conditions: UO-31, 48 h, read-out: GI
Histone deacetylase 8 = Histone deacetylase 8 (Homo sapiens, UniProt Q9BY41); assay: Inhibition of HDAC8 (unknown origin) using Fluor de Lys substrate by fluorescence assay relative to control; in short: as §1
Histone deacetylase 11 = Histone deacetylase 11 (Homo sapiens, UniProt Q96DB2); assay: Inhibition of HDAC11 (unknown origin) using Fluor de Lys substrate by fluorescence assay relative to control; in short: as §1
RPMI-8226 = assay: Growth inhibition of human RPMI8226 cells assessed as cell growth inhibition at 10 uM incubated for 48 hrs by sulforhodamine B assay; format: functional; conditions: RPMI-8226, 48 h, read-out: GI
NCI-H226 = assay: Growth inhibition of human NCI-H226 assessed as cell growth inhibition at 10 uM incubated for 48 hrs by sulforhodamine B assay; format: functional; conditions: NCI-H226, 48 h, read-out: GI
U-251 = assay: Growth inhibition of human U251 cells assessed as cell growth inhibition at 10 uM incubated for 48 hrs by sulforhodamine B assay; format: functional; conditions: U-251, 48 h, read-out: GI
Histone deacetylase 2 = Histone deacetylase 2 (Homo sapiens, UniProt Q92769); assay: Inhibition of HDAC2 (unknown origin) using Fluor de Lys substrate by fluorescence assay relative to control; in short: as §1
[6] = biological target: Histone deacetylase 9 (Homo sapiens) (UniProt Q9UKV0); assay: Inhibition of HDAC9 (unknown origin) using Fluor de Lys substrate by fluorescence assay relative to control; in short: as §1
[7] = biological target: Protein deacetylase HDAC6 (Homo sapiens) (UniProt Q9UBN7); assay: Inhibition of HDAC6 (unknown origin) using Fluor de Lys substrate by fluorescence assay relative to control; in short: as §1
SNB-75 = assay: Growth inhibition of human SNB75 cells assessed as cell growth inhibition at 10 uM incubated for 48 hrs by sulforhodamine B assay; format: functional; conditions: SNB-75, 48 h, read-out: GI
A498 = assay: Growth inhibition of human A498 cells assessed as cell growth inhibition at 10 uM incubated for 48 hrs by sulforhodamine B assay; format: functional; conditions: A498, 48 h, read-out: GI
HCT-116 = assay: Potency index, ratio of IC50 of chidamide to IC50 of test compound against human HCT116 cells; format: functional
NCI-H460 = assay: Growth inhibition of human NCI-H460 assessed as cell growth inhibition at 10 uM incubated for 48 hrs by sulforhodamine B assay; format: functional; conditions: NCI-H460, 48 h, read-out: GI
SK-OV-3 = assay: Growth inhibition of human SKOV3 cells assessed as cell growth inhibition at 10 uM incubated for 48 hrs by sulforhodamine B assay; format: functional; conditions: SK-OV-3, 48 h, read-out: GI
OVCAR-5 = assay: Growth inhibition of human OVCAR5 cells assessed as cell growth inhibition at 10 uM incubated for 48 hrs by sulforhodamine B assay; format: functional; conditions: OVCAR-5, 48 h, read-out: GI
IGROV-1 = assay: Growth inhibition of human IGROV1 cells assessed as cell growth inhibition at 10 uM incubated for 48 hrs by sulforhodamine B assay; format: functional; conditions: IGROV-1, 48 h, read-out: GI

Chain of Polyamine deacetylase HDAC10 (Q969S8 whole entry, canonical isoform): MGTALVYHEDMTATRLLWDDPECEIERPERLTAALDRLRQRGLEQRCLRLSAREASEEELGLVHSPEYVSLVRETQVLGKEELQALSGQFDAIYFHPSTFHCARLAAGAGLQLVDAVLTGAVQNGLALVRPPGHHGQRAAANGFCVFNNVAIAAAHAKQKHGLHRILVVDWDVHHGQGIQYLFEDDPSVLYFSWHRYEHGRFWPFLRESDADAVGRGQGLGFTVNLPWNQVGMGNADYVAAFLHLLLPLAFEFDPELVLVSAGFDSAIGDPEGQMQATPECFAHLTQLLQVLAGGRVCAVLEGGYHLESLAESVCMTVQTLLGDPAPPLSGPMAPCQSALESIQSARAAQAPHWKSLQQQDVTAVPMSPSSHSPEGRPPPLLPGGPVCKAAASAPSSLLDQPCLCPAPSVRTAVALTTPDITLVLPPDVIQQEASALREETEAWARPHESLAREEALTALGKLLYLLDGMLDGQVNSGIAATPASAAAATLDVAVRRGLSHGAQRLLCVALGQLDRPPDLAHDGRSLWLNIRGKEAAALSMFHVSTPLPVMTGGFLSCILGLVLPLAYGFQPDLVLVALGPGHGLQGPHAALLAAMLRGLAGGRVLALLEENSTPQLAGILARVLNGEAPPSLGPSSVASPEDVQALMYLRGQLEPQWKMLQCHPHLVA
Chain of Histone deacetylase 9 (Homo sapiens) (Q9UKV0 whole entry): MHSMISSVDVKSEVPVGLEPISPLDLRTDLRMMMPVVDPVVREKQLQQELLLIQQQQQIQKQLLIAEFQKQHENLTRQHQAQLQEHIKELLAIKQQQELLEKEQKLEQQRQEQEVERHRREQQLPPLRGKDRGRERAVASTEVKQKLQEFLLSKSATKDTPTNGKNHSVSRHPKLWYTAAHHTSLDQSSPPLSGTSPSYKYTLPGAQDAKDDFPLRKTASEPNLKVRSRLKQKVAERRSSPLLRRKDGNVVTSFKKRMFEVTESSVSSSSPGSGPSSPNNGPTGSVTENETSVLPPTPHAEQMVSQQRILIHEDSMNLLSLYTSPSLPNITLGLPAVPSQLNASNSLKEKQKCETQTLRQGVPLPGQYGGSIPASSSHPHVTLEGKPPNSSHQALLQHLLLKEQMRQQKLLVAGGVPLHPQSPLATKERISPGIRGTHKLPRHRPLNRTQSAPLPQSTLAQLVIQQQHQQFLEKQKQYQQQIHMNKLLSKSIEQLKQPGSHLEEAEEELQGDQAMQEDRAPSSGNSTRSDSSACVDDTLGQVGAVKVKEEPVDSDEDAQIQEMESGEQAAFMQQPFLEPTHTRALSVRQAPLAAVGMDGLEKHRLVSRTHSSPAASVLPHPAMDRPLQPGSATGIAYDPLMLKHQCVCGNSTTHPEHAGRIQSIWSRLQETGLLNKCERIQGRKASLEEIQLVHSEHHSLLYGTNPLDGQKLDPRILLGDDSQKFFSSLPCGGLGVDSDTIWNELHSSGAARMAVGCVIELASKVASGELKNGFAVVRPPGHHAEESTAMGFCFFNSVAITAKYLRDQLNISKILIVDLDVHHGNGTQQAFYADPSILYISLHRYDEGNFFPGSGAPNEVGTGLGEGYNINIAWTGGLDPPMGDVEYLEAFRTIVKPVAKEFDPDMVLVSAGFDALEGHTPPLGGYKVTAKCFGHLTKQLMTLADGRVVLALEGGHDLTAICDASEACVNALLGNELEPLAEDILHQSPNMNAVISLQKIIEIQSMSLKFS
Chain of Histone deacetylase 8 (Q9BY41 whole entry): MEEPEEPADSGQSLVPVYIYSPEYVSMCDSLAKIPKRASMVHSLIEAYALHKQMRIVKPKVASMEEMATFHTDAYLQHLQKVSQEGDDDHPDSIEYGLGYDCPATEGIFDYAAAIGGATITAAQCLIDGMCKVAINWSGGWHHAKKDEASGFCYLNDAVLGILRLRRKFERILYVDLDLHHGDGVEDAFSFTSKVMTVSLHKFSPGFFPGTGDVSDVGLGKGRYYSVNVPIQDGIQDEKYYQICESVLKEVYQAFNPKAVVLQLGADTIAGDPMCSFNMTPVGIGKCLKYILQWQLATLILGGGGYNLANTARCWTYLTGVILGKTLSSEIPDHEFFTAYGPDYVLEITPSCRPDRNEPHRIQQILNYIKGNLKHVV
Chain of Histone deacetylase 4 (Homo sapiens) (P56524 whole entry): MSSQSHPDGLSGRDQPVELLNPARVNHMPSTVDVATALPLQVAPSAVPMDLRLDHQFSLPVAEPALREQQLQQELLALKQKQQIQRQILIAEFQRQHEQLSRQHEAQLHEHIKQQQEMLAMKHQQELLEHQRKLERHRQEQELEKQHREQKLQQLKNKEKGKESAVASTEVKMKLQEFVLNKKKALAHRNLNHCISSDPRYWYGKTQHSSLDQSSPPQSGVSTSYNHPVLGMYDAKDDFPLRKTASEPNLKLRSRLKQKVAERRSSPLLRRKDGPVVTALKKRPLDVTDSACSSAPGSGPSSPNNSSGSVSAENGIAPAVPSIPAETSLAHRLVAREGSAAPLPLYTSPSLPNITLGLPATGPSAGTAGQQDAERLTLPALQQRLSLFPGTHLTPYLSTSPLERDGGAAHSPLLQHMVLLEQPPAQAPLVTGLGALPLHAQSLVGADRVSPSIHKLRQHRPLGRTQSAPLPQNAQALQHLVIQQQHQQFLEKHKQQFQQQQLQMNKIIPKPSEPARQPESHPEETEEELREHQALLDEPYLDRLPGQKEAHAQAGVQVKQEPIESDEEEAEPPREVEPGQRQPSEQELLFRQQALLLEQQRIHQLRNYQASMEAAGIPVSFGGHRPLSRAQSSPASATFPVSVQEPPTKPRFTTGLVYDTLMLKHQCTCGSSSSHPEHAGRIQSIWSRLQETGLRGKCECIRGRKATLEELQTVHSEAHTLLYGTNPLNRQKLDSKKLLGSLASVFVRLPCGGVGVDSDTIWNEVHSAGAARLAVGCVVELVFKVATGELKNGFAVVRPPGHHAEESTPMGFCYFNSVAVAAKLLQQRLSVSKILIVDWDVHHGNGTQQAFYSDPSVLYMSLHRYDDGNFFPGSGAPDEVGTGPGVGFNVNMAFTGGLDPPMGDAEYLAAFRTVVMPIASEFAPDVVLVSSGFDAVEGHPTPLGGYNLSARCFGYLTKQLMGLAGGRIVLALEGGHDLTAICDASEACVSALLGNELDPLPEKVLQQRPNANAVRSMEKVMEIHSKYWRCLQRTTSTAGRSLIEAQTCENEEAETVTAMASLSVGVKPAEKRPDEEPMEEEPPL
Chain of Protein deacetylase HDAC6 (Homo sapiens) (Q9UBN7 whole entry): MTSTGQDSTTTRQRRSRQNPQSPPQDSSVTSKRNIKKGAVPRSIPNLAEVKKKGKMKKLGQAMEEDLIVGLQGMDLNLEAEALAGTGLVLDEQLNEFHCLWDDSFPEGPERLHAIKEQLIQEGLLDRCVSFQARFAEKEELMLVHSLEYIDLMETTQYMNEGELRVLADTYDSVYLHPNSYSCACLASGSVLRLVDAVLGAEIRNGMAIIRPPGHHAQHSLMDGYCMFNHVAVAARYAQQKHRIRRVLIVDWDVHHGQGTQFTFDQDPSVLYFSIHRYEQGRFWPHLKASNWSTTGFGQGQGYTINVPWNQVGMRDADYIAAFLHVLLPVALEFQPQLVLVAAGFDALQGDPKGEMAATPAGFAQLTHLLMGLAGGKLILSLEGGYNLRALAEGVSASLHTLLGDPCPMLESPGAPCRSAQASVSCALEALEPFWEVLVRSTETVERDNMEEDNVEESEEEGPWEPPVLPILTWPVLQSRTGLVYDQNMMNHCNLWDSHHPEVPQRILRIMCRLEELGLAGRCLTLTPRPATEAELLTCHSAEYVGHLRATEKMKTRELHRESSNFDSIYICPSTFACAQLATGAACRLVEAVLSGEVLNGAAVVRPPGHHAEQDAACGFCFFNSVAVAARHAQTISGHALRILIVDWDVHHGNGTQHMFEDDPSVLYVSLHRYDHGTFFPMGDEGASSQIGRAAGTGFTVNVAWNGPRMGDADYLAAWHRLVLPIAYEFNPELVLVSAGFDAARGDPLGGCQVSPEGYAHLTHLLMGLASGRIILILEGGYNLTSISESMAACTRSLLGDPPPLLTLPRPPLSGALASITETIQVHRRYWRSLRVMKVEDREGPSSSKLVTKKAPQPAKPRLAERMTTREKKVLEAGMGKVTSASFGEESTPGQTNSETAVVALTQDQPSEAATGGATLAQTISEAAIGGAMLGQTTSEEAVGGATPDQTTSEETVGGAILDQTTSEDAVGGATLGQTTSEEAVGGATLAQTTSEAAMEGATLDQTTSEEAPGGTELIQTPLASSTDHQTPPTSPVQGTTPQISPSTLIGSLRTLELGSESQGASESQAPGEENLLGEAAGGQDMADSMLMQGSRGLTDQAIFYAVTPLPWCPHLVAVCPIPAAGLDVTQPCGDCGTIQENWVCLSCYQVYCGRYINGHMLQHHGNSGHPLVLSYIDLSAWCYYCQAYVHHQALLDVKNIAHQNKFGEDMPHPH
Chain of Histone deacetylase 11 (Q96DB2 whole entry): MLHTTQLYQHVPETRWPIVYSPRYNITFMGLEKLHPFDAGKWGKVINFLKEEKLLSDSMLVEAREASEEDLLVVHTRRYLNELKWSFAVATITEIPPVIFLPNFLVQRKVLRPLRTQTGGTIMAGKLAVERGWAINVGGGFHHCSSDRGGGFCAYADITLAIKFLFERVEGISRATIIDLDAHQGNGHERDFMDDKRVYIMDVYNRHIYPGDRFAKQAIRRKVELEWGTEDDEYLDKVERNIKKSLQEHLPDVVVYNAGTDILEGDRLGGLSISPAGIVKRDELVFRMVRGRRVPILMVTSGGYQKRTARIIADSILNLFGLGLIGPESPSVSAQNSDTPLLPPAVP

SMILES: Nc1cc(F)ccc1NC(=O)c1ccc(CNC(=O)/C=C2\NC(=O)c3ccccc32)cc1
- IC50 [1]: 950 nM
- inhibition [2]: inactive
- clearance [3]: 21.3 mL/min/kg
- microsomal CLint at 1 µM [4]: 4.8 µL/min/mg
- inhibition of growth at 10 µM (HOP-92): 58.6%
- inhibition of growth at 10 µM (786-0): 7.02%
- inhibition of growth at 10 µM (SK-MEL-28): 33.8%
- Ratio IC50 (K562): 4
- inhibition of growth at 10 µM (NCI-H23): 26.5%
- inhibition of growth at 10 µM (RXF 393): 17.5%
- bioavailability [5]: 16%
- inhibition of growth at 10 µM (HL-60(TB)): 84%
- inhibition of growth at 10 µM (MDA-MB-435): 28.8%
- inhibition of growth at 10 µM (MDA-MB-468): 9.71%
- inhibition of growth at 10 µM (UO-31): 50.1%
- IC50 (Histone deacetylase 8): 1080 nM
- IC50 (Histone deacetylase 11): 632 nM
- inhibition of growth at 10 µM (RPMI-8226): 59.8%
- inhibition of growth at 10 µM (NCI-H226): 30.2%
- inhibition of growth at 10 µM (U-251): 35.9%
- IC50 (Histone deacetylase 2): 75 nM
- inhibition [6]: inactive
- inhibition [7]: inactive
- inhibition of growth at 10 µM (SNB-75): 30.6%
- inhibition of growth at 10 µM (A498): 47.1%
- Ratio IC50 (HCT-116): 2.5
- inhibition of growth at 10 µM (NCI-H460): 26.8%
- inhibition of growth at 10 µM (SK-OV-3): 29.5%
- inhibition of growth at 10 µM (OVCAR-5): 36.4%
- inhibition of growth at 10 µM (IGROV-1): 22.8%
